Laboratory results reported in ChEMBL document CHEMBL5150021, “Identification of 5-(Aryl/Heteroaryl)amino-4-quinolones as Potent Membrane-Disrupting Agents to Combat Antibiotic-Resistant Gram-Positive Bacteria” (J Med Chem, 2022).
Converted amounts (≈) assume the structure as drawn.

Test system: Staphylococcus aureus
Experiment: Antibacterial activity against methicillin resistant Staphylococcus aureus FPR3757 assessed as inhibition of bacterial growth incubated for 24 hrs by CLSI based method
Format: functional
Conditions: read-out: MIC100
Summary of the method: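 It was mixed 1:1 with twofold serial compound dilutions and incubated stationary at 37 °C for 24 h. MIC was the lowest concentration giving complete inhibition of observable growth, with an oxacillin control.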

Compound	MIC
FC(F)(F)c1ccc2c(Nc3cccc4[nH]ncc34)cc(C(F)(F)F)nc2c1	> 32 µg/mL
FC(F)(F)Oc1cccc2c(Nc3ccc(Cl)c(Cl)c3)cc(C(F)(F)F)nc12	0.5 µg/mL (≈ 1.13 µM)
Fc1ccc2nc(C(F)(F)F)cc(Nc3ccc(C(F)(F)F)cn3)c2c1F	16 µg/mL (≈ 40.7 µM)
CN(C)S(=O)(=O)c1ccc(Nc2cc(C(F)(F)F)cc3[nH]c(C(F)(F)F)cc(=O)c23)nc1	2 µg/mL (≈ 4.16 µM)
FC(F)(F)c1ccc(Nc2cc(N3CCOCC3)c3ccc(C(F)(F)F)cc3n2)nc1	8 µg/mL (≈ 18.1 µM)
FC(F)(F)c1ccc2c(Nc3nccs3)cc(C(F)(F)F)nc2c1	1 µg/mL (≈ 2.75 µM)
O=C1Cc2cc(Nc3cc(C(F)(F)F)nc4cc(C(F)(F)F)ccc34)ccc2N1	> 32 µg/mL
FC(F)(F)Oc1cccc(Nc2cc(C(F)(F)F)nc3c(C(F)(F)F)cccc23)c1	1 µg/mL (≈ 2.27 µM)
Oc1cc(C(F)(F)F)nc2c(C(F)(F)F)cccc12	2 µg/mL (≈ 7.11 µM)
FC(F)(F)c1ccc2c(Nc3cccc(Br)c3)cc(C(F)(F)F)nc2c1	0.25 µg/mL (≈ 0.574 µM)
FC(F)(F)c1ccc(Nc2cc(C(F)(F)F)nc3c(C(F)(F)F)cccc23)nc1	0.5 µg/mL (≈ 1.18 µM)
CN(c1ccc(C(F)(F)F)cc1)c1cc(C(F)(F)F)nc2cc(C(F)(F)F)ccc12	> 32 µg/mL
O[C@H]1C[C@H]2CC[C@@H](C1)N2c1cc(C(F)(F)F)nc2cc(C(F)(F)F)ccc12	> 32 µg/mL
FC(F)(F)c1cccc(Nc2cc(C(F)(F)F)nc3cc(C(F)(F)F)ccc23)c1	0.25 µg/mL (≈ 0.589 µM)
FC(F)(F)c1ccc(Nc2cc(N3CCNCC3)nc3cc(C(F)(F)F)ccc23)nc1	0.5 µg/mL (≈ 1.13 µM)
Fc1cc(F)c2nc(C(F)(F)F)cc(Nc3ccc(C(F)(F)F)cn3)c2c1F	> 32 µg/mL
COc1ccc2c(Nc3ccc(C(F)(F)F)cn3)cc(C(F)(F)F)nc2c1	32 µg/mL (≈ 82.6 µM)
Oc1cc(C(F)(F)F)nc2ccccc12	320 µg/mL (≈ 1500 µM)
FC(F)(F)c1ccc2c(Oc3ccc(Cl)c(Cl)c3)cc(C(F)(F)F)nc2c1	> 32 µg/mL
OC1CCCN(c2cc(C(F)(F)F)nc3cc(C(F)(F)F)ccc23)C1 (stereo unspecified)	> 32 µg/mL
CN1Cc2cc(Nc3cc(C(F)(F)F)nc4cc(C(F)(F)F)ccc34)ccc2C1=O	> 32 µg/mL
FC(F)(F)Oc1ccc2c(Nc3ccc(Cl)c(Cl)c3)cc(C(F)(F)F)nc2c1	0.5 µg/mL (≈ 1.13 µM)
FC(F)(F)c1ccc2c(N3CCc4cccnc43)cc(C(F)(F)F)nc2c1	> 32 µg/mL
FC(F)(F)c1ccc2c(NC[C@@H]3CCCN3)cc(C(F)(F)F)nc2c1	> 32 µg/mL
FC(F)(F)c1ccc2c(Nc3ccccc3Cl)cc(C(F)(F)F)nc2c1	> 16 µg/mL
CC(=O)c1cccc(Nc2cc(C(F)(F)F)nc3cc(C(F)(F)F)ccc23)c1	> 128 µg/mL

Compound	MIC
O=C(Nc1cc(C(F)(F)F)nc2cc(C(F)(F)F)ccc12)c1ccc(C(F)(F)F)cn1	> 32 µg/mL
FC(F)(F)c1ccc(Nc2cnnc3cc(C(F)(F)F)ccc23)nc1	> 32 µg/mL
FC(F)(F)c1ccc(Nc2nc(C(F)(F)F)nc3nc(C(F)(F)F)ccc23)nc1	> 32 µg/mL
CN(C)S(=O)(=O)c1ccc2c(Nc3ccc(C(F)(F)F)cn3)cc(C(F)(F)F)nc2c1	8 µg/mL (≈ 17.2 µM)
FC(F)(F)c1ccc2c(Nc3cccc(N4CCOCC4)c3)cc(C(F)(F)F)nc2c1	> 16 µg/mL
CN(C)S(=O)(=O)c1ccc2c(Nc3ccc(F)c(F)c3)cc(C(F)(F)F)nc2c1	> 32 µg/mL
FC(F)(F)c1ccc2c(NC3CCCCC3)cc(C(F)(F)F)nc2c1	> 16 µg/mL
FC(F)(F)c1ccc2c(Nc3cc(Cl)ccn3)cc(C(F)(F)F)nc2c1	2 µg/mL (≈ 5.11 µM)
CN(C)S(=O)(=O)c1ccc2c(Nc3cccc(OC(F)(F)F)c3)cc(C(F)(F)F)nc2c1	8 µg/mL (≈ 16.7 µM)
CN(C)c1ccc(Nc2cc(C(F)(F)F)cc3[nH]c(C(F)(F)F)cc(=O)c23)nc1	2 µg/mL (≈ 4.8 µM)
FC(F)(F)c1ccc2c(Nc3ccc(C(F)(F)F)nc3)cc(C(F)(F)F)nc2c1	> 32 µg/mL
COc1ccc2c(Nc3ccc(F)c(F)c3)cc(C(F)(F)F)nc2c1	> 32 µg/mL
FC(F)(F)c1ccc2c(Nc3ccccc3)cc(C(F)(F)F)nc2c1	128 µg/mL (≈ 359 µM)
Fc1cccc(Nc2cc(C(F)(F)F)nc3cc(C(F)(F)F)ccc23)c1	4 µg/mL (≈ 10.7 µM)
CCc1ccc2c(O)cc(C(F)(F)F)nc2c1	640 µg/mL (≈ 2650 µM)
Fc1ccc2c(Nc3ccc(Cl)c(Cl)c3)cc(C(F)(F)F)nc2c1	0.5 µg/mL (≈ 1.33 µM)
COc1ccc(Nc2cc(C(F)(F)F)nc3cc(C(F)(F)F)ccc23)cn1	> 128 µg/mL
FC(F)(F)c1ccc2c(Nc3cccc(I)c3)cc(C(F)(F)F)nc2c1	0.25 µg/mL (≈ 0.518 µM)
Oc1cc(C(F)(F)F)nc2cc(OC(F)(F)F)ccc12	4 µg/mL (≈ 13.5 µM)
COC(=O)c1cc(Nc2cc(C(F)(F)F)nc3cc(C(F)(F)F)ccc23)ccn1	> 32 µg/mL
FC(F)(F)c1ccc(Nc2nc(C(F)(F)F)nc3cc(C(F)(F)F)ccc23)nc1	2 µg/mL (≈ 4.69 µM)
OCc1cccc(Nc2cc(C(F)(F)F)nc3cc(C(F)(F)F)ccc23)c1	> 16 µg/mL
FC(F)(F)Oc1cccc(Nc2cc(C(F)(F)F)nc3cc(C(F)(F)F)ccc23)c1	8 µg/mL (≈ 18.2 µM)
O=c1cc(Nc2cc(C(F)(F)F)nc3cc(C(F)(F)F)ccc23)cc[nH]1	> 32 µg/mL
CSc1cccc(Nc2cc(C(F)(F)F)nc3cc(C(F)(F)F)ccc23)c1	0.25 µg/mL (≈ 0.621 µM)
Cc1onc(-c2ccccc2)c1C(=O)N[C@@H]1C(=O)N2[C@@H]1SC(C)(C)[C@@H]2C(=O)O [OXACILLIN]	64 µg/mL (≈ 159 µM)

Compound	MIC
FC(F)(F)c1ccc2c(Nc3ccc(N4CCOCC4)cc3)cc(C(F)(F)F)nc2c1	> 16 µg/mL
Fc1ccc(Nc2cc(C(F)(F)F)nc3cc(C(F)(F)F)ccc23)cc1F	0.125 µg/mL (≈ 0.319 µM)
CSc1ccc2c(O)cc(C(F)(F)F)nc2c1	640 µg/mL (≈ 2470 µM)
FC(F)(F)Oc1cccc(Nc2cc(C(F)(F)F)nc3c(OC(F)(F)F)cccc23)c1	1 µg/mL (≈ 2.19 µM)
FC(F)(F)c1ccc2c(Nc3ccncc3)cc(C(F)(F)F)nc2c1	> 32 µg/mL
COc1ccc2c(Nc3cccc(OC(F)(F)F)c3)cc(C(F)(F)F)nc2c1	> 32 µg/mL
FC(F)(F)c1ccc2c(Nc3ccc(Cl)cc3)cc(C(F)(F)F)nc2c1	0.12 µg/mL (≈ 0.307 µM)
FC(F)(F)Oc1cccc(Nc2cc(C(F)(F)F)nc3cc(OC(F)(F)F)ccc23)c1	1 µg/mL (≈ 2.19 µM)
Fc1ccc(Nc2cnnc3cc(C(F)(F)F)ccc23)cc1F	> 32 µg/mL
FC(F)(F)c1ccc(Nc2cc(N3CCOCC3)nc3cc(C(F)(F)F)ccc23)nc1	> 32 µg/mL
COc1cccc(Nc2cc(C(F)(F)F)nc3cc(C(F)(F)F)ccc23)c1	> 64 µg/mL
Oc1cc(C(F)(F)F)nc2cc(Cl)ccc12	20 µg/mL (≈ 80.8 µM)
Cn1cc(Nc2cc(C(F)(F)F)nc3cc(C(F)(F)F)ccc23)ccc1=O	> 32 µg/mL
O=c1cc(C(F)(F)F)[nH]c2cc(C(F)(F)F)cc(N3CCOCC3)c12	> 32 µg/mL
FC(F)(F)c1ccc2c(Nc3ncccn3)cc(C(F)(F)F)nc2c1	> 32 µg/mL
FC(F)(F)c1ccc2c(Nc3ccc4c(c3)OCO4)cc(C(F)(F)F)nc2c1	> 4 µg/mL
FC(F)(F)c1ccc2c(Nc3ccc(Cl)c(Cl)c3)nc(C(F)(F)F)nc2c1	0.5 µg/mL (≈ 1.17 µM)
FC(F)(F)Oc1cccc2c(Nc3ccc(C(F)(F)F)cn3)cc(C(F)(F)F)nc12	1 µg/mL (≈ 2.27 µM)
FC(F)(F)Oc1cccc(Oc2cc(C(F)(F)F)nc3cc(C(F)(F)F)ccc23)c1	> 32 µg/mL
FC(F)(F)Oc1ccc2c(Nc3ccc(C(F)(F)F)cn3)cc(C(F)(F)F)nc2c1	1 µg/mL (≈ 2.27 µM)
FC(F)c1cc(Nc2ccc(Cl)c(Cl)c2)c2ccc(C(F)(F)F)cc2n1	1 µg/mL (≈ 2.46 µM)
FC(F)(F)c1ccc2c(Nc3cccc(Cl)c3)cc(C(F)(F)F)nc2c1	0.25 µg/mL (≈ 0.64 µM)
COc1ccc2c(O)cc(C(F)(F)F)nc2c1	640 µg/mL (≈ 2630 µM)
O=c1cc(C(F)(F)F)[nH]c2cc(C(F)(F)F)ccc12	5 µg/mL (≈ 17.8 µM)
